Experimental data as given in ChEMBL document CHEMBL3585281, “Antibacterial Labdane Diterpenoids from Vitex vestita” (2015).
≈ marks a conversion by molar mass, not a printed value.

How the values were obtained:
Format in all cases: functional
[1] = system: Corynebacterium striatum; experiment: Antibacterial activity against Corynebacterium striatum N840 after 18 hrs by agar dilution method; settings: N840, 18 h
How it was run: (§1)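 Agar-dilution MIC against Gram-positive strains. Compounds in DMSO, geometric dilutions giving final 100−0.75 mg/L in Mueller Hinton agar. Strains grown 18 h at 37 °C in trypticase soy broth, diluted in sterile water, spotted by Steers inoculator (about 1000 UFC/spot). Plates incubated 18 h at 37 °C; DMSO blank; ofloxacin positive control. MIC = lowest concentration with no visible growth.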

[2] = system: Enterococcus gallinarum; experiment: Antibacterial activity against Enterococcus gallinarum N489 after 18 hrs by agar dilution method; settings: N489, 18 h; how it was run: as §1
[3] = system: Enterococcus hirae; experiment: Antibacterial activity against Enterococcus hirae CIP 5855 after 18 hrs by agar dilution method; settings: CIP 5855, 18 h; how it was run: as §1
[4] = system: Staphylococcus aureus; experiment: Antibacterial activity against Staphylococcus aureus ATCC 9144 oxford after 18 hrs by agar dilution method; how it was run: as §1
[5] = system: Enterococcus faecium; experiment: Antibacterial activity against Enterococcus faecium N823 after 18 hrs by agar dilution method; settings: N823, 18 h; how it was run: as §1
[6] = system: Enterococcus durans; experiment: Antibacterial activity against Enterococcus durans CIP 104999 after 18 hrs by agar dilution method; settings: CIP 104999, 18 h; how it was run: as §1
[7] = system: Enterococcus gallinarum; experiment: Antibacterial activity against Enterococcus gallinarum N492 after 18 hrs by agar dilution method; settings: N492, 18 h; how it was run: as §1
[8] = system: Enterococcus faecalis; experiment: Antibacterial activity against Enterococcus faecalis N520 after 18 hrs by agar dilution method; settings: N520, 18 h; how it was run: as §1
[9] = system: Bacillus cereus; experiment: Antibacterial activity against Bacillus cereus N190 after 18 hrs by agar dilution method; settings: N190, 18 h; how it was run: as §1
[10] = system: Staphylococcus aureus; experiment: Antibacterial activity against Staphylococcus aureus CIP 53154 after 18 hrs by agar dilution method; settings: CIP 53154, 18 h; how it was run: as §1
[11] = system: Staphylococcus epidermidis; experiment: Antibacterial activity against Staphylococcus epidermidis CIP 53124 after 18 hrs by agar dilution method; settings: CIP 53124, 18 h; how it was run: as §1
[12] = system: Enterococcus faecium; experiment: Antibacterial activity against Enterococcus faecium CIP 107387 after 18 hrs by agar dilution method; settings: CIP 107387, 18 h; how it was run: as §1
[13] = system: Listeria monocytogenes; experiment: Antibacterial activity against Listeria monocytogenes N851 after 18 hrs by agar dilution method; settings: N851, 18 h; how it was run: as §1
[14] = system: Staphylococcus haemolyticus; experiment: Antibacterial activity against Staphylococcus haemolyticus CIP 8156 after 18 hrs by agar dilution method; settings: CIP 8156, 18 h; how it was run: as §1
[15] = system: Enterococcus faecium; experiment: Antibacterial activity against Enterococcus faecium N733 after 18 hrs by agar dilution method; settings: N733, 18 h; how it was run: as §1
[16] = system: Listeria monocytogenes; experiment: Antibacterial activity against Listeria monocytogenes CIP 103575 after 18 hrs by agar dilution method; settings: CIP 103575, 18 h; how it was run: as §1
[17] = system: Enterococcus casseliflavus; experiment: Antibacterial activity against Enterococcus casseliflavus N487 after 18 hrs by agar dilution method; settings: N487, 18 h; how it was run: as §1
[18] = system: Listeria monocytogenes; experiment: Antibacterial activity against Listeria monocytogenes N783 after 18 hrs by agar dilution method; settings: N783, 18 h; how it was run: as §1
[19] = system: Bacillus cereus; experiment: Antibacterial activity against Bacillus cereus N349 after 18 hrs by agar dilution method; settings: N349, 18 h; how it was run: as §1
[20] = system: Enterococcus faecium; experiment: Antibacterial activity against Enterococcus faecium CIP 103014 after 18 hrs by agar dilution method; settings: CIP 103014, 18 h; how it was run: as §1
[21] = system: Enterococcus faecalis; experiment: Antibacterial activity against Enterococcus faecalis CIP 103214 after 18 hrs by agar dilution method; settings: CIP 103214, 18 h; how it was run: as §1
[22] = system: Listeria innocua; experiment: Antibacterial activity against Listeria innocua E044 after 18 hrs by agar dilution method; settings: E044, 18 h; how it was run: as §1
[23] = system: Mammaliicoccus sciuri; experiment: Antibacterial activity against Staphylococcus sciuri N993 after 18 hrs by agar dilution method; settings: N993, 18 h; how it was run: as §1
[24] = system: Staphylococcus aureus; experiment: Antibacterial activity against Staphylococcus aureus ATCC 25923 after 18 hrs by agar dilution method; settings: ATCC 25923, 18 h; how it was run: as §1
[25] = system: Bacillus cereus; experiment: Antibacterial activity against Bacillus cereus CIP 6624 after 18 hrs by agar dilution method; settings: CIP 6624, 18 h; how it was run: as §1
[26] = system: Staphylococcus saprophyticus; experiment: Antibacterial activity against Staphylococcus saprophyticus CIP 76125 after 18 hrs by agar dilution method; settings: CIP 76125, 18 h; how it was run: as §1
[27] = system: Enterococcus faecium; experiment: Antibacterial activity against Enterococcus faecium N490 after 18 hrs by agar dilution method; settings: N490, 18 h; how it was run: as §1
[28] = system: Enterococcus faecium; experiment: Antibacterial activity against Enterococcus faecium N507 after 18 hrs by agar dilution method; settings: N507, 18 h; how it was run: as §1
[29] = system: Enterococcus gallinarum; experiment: Antibacterial activity against Enterococcus gallinarum CIP 105985 after 18 hrs by agar dilution method; settings: CIP 105985, 18 h; how it was run: as §1
[30] = system: Staphylococcus aureus; experiment: Antibacterial activity against Staphylococcus aureus CRBIP 2121 after 18 hrs by agar dilution method; settings: CRBIP 2121, 18 h; how it was run: as §1
[31] = system: Streptococcus agalactiae; experiment: Antibacterial activity against Streptococcus agalactiae CIP 103227 after 18 hrs by agar dilution method; settings: ATCC 13813, 18 h; how it was run: as §1
[32] = system: Bacillus cereus; experiment: Antibacterial activity against Bacillus cereus N258 after 18 hrs by agar dilution method; settings: N258, 18 h; how it was run: as §1
[33] = system: Bacillus spizizenii; experiment: Antibacterial activity against Bacillus subtilis ATCC 6633 after 18 hrs by agar dilution method; settings: ATCC 6633, 18 h; how it was run: as §1
[34] = system: Listeria monocytogenes; experiment: Antibacterial activity against Listeria monocytogenes N836 after 18 hrs by agar dilution method; settings: N836, 18 h; how it was run: as §1
[35] = system: Staphylococcus aureus; experiment: Antibacterial activity against Staphylococcus aureus CIP 7625 after 18 hrs by agar dilution method; settings: CIP 7625, 18 h; how it was run: as §1
[36] = system: Enterococcus faecalis; experiment: Antibacterial activity against Enterococcus faecalis CIP 104676 after 18 hrs by agar dilution method; settings: CIP 104676, 18 h; how it was run: as §1
[37] = system: Staphylococcus aureus; experiment: Antibacterial activity against Staphylococcus aureus CIP 483 after 18 hrs by agar dilution method; settings: CIP 483, 18 h; how it was run: as §1
[38] = system: Staphylococcus lugdunensis; experiment: Antibacterial activity against Staphylococcus lugdunensis ATCC 43809 after 18 hrs by agar dilution method; settings: ATCC 43809, 18 h; how it was run: as §1
[39] = system: Enterococcus avium; experiment: Antibacterial activity against Enterococcus avium CIP 104053 after 18 hrs by agar dilution method; settings: CIP 104053, 18 h; how it was run: as §1
[40] = system: Staphylococcus intermedius; experiment: Antibacterial activity against Staphylococcus intermedius N987 after 18 hrs by agar dilution method; settings: N987, 18 h; how it was run: as §1
[41] = system: Enterococcus faecalis; experiment: Antibacterial activity against Enterococcus faecalis N491 after 18 hrs by agar dilution method; settings: N491, 18 h; how it was run: as §1
[42] = system: Enterococcus casseliflavus; experiment: Antibacterial activity against Enterococcus casseliflavus CIP 103018 after 18 hrs by agar dilution method; settings: CIP 103018, 18 h; how it was run: as §1
[43] = system: Enterococcus faecalis; experiment: Antibacterial activity against Enterococcus faecalis N518 after 18 hrs by agar dilution method; settings: N518, 18 h; how it was run: as §1
[44] = system: Staphylococcus aureus; experiment: Antibacterial activity against Staphylococcus aureus CIP 5710 after 18 hrs by agar dilution method; settings: CIP 5710, 18 h; how it was run: as §1
[45] = system: Staphylococcus saprophyticus; experiment: Antibacterial activity against Staphylococcus saprophyticus E260 after 18 hrs by agar dilution method; settings: E260, 18 h; how it was run: as §1
[46] = system: Staphylococcus aureus; experiment: Antibacterial activity against Staphylococcus aureus CIP 53156 after 18 hrs by agar dilution method; settings: CIP 53156, 18 h; how it was run: as §1

MIC [1]: > 354 µM
MIC [2]: 6 µM (≈ 2.17 µg/mL)
MIC [3]: 3 µM (≈ 1.08 µg/mL)
MIC [4]: 0.7 µM (≈ 0.253 µg/mL)
MIC [5]: 354 µM (≈ 128 µg/mL)
MIC [6]: 1.4 µM (≈ 0.506 µg/mL)
MIC [7]: 11 µM (≈ 3.98 µg/mL)
MIC [8]: 354 µM (≈ 128 µg/mL)
MIC [9]: 0.7 µM (≈ 0.253 µg/mL)
MIC [10]: 0.7 µM (≈ 0.253 µg/mL)
MIC [11]: 1.4 µM (≈ 0.506 µg/mL)
MIC [12]: 177 µM (≈ 64 µg/mL)
MIC [13]: 6 µM (≈ 2.17 µg/mL)
MIC [15]: > 354 µM
MIC [16]: 6 µM (≈ 2.17 µg/mL)
MIC [17]: 11 µM (≈ 3.98 µg/mL)
MIC [18]: 6 µM (≈ 2.17 µg/mL)
MIC [19]: 1.4 µM (≈ 0.506 µg/mL)
MIC [20]: 22 µM (≈ 7.95 µg/mL)
MIC [21]: 3 µM (≈ 1.08 µg/mL)
MIC [22]: 11 µM (≈ 3.98 µg/mL)
MIC [23]: 3 µM (≈ 1.08 µg/mL)
MIC [24]: 1.4 µM (≈ 0.506 µg/mL)
MIC [25]: 0.7 µM (≈ 0.253 µg/mL)
MIC [26]: 3 µM (≈ 1.08 µg/mL)
MIC [27]: 6 µM (≈ 2.17 µg/mL)
MIC [28]: 354 µM (≈ 128 µg/mL)
MIC [29]: 11 µM (≈ 3.98 µg/mL)
MIC [30]: 177 µM (≈ 64 µg/mL)
MIC [31]: 1.4 µM (≈ 0.506 µg/mL)
MIC [32]: 0.7 µM (≈ 0.253 µg/mL)
MIC [33]: ≤ 0.2 µM
MIC [34]: 6 µM (≈ 2.17 µg/mL)
MIC [35]: 1.4 µM (≈ 0.506 µg/mL)
MIC [36]: 3 µM (≈ 1.08 µg/mL)
MIC [37]: 0.7 µM (≈ 0.253 µg/mL)
MIC [38]: 3 µM (≈ 1.08 µg/mL)
MIC [39]: 6 µM (≈ 2.17 µg/mL)
MIC [40]: 89 µM (≈ 32.2 µg/mL)
MIC [41]: 6 µM (≈ 2.17 µg/mL)
MIC [42]: 11 µM (≈ 3.98 µg/mL)
MIC [43]: 11 µM (≈ 3.98 µg/mL)
MIC [44]: 0.7 µM (≈ 0.253 µg/mL)
MIC [45]: 3 µM (≈ 1.08 µg/mL)
MIC [46]: 0.7 µM (≈ 0.253 µg/mL)
SMILES: CC1COc2c(N3CCN(C)CC3)c(F)cc3c(=O)c(C(=O)O)cn1c23 (stereo unspecified) [OFLOXACIN]
MIC [14]: 0.7 µM (≈ 0.253 µg/mL)
